# Data from ChEMBL document CHEMBL3596195, “Novel cajaninstilbene acid derivatives as antibacterial agents” (Eur J Med Chem, 2015).
# What was measured:
# [1] = Selectivity index, ratio of IC50 for mouse RAW264.7 cells to MIC for Staphylococcus epidermidis ATCC12228; type: toxicity; details: read-out: Selectivity Index
# Summary of the method: (§1)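 SI = IC50 in mouse RAW 264.7 macrophages divided by broth-dilution MIC. For cytotoxicity, cells in DMEM/10% FBS/2 mM L-glutamine were seeded at 10,000/well for 12 h. They were then dosed across a concentration gradient in 1% FBS medium with DMSO below 0.1% for 72 h. Read-out was MTT, absorbance 562 nm, 4 wells × at least 3 runs.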
# Staphylococcus aureus [2] = test: Antibacterial activity against methicillin-resistant Staphylococcus aureus ATCC523512 assessed as bacterial growth inhibition after 24 hrs by broth dilution method; type: functional; details: ATCC523512, 24 h
# Staphylococcus aureus [3] = test: Antibacterial activity against Staphylococcus aureus ATCC25923 assessed as bacterial growth inhibition after 24 hrs by broth dilution method; type: functional; details: ATCC25923, 24 h
# [4] = Selectivity index, ratio of IC50 for mouse RAW264.7 cells to MIC for methicillin-resistant Staphylococcus aureus ATCC62202; type: toxicity; details: read-out: Selectivity Index; summary of the method: as §1
# Staphylococcus aureus [5] = test: Antibacterial activity against methicillin-resistant Staphylococcus aureus ATCC62202 assessed as bacterial growth inhibition after 24 hrs by broth dilution method; type: functional; details: ATCC62202, 24 h
# Bacillus subtilis [6] = test: Antibacterial activity against Bacillus subtilis ATCC6633 assessed as bacterial growth inhibition after 24 hrs by broth dilution method; type: functional; details: ATCC6633, 24 h
# Proteus vulgaris = test: Antibacterial activity against Proteus vulgaris ATCC49101 assessed as bacterial growth inhibition after 24 hrs by broth dilution method; type: functional; details: ATCC49101, 24 h
# Pseudomonas aeruginosa = test: Antibacterial activity against Pseudomonas aeruginosa ATCC2785 assessed as bacterial growth inhibition after 24 hrs by broth dilution method; type: functional; details: ATCC2785, 24 h
# Staphylococcus aureus [7] = test: Antibacterial activity against methicillin-resistant Staphylococcus aureus ATCC52056 assessed as bacterial growth inhibition after 24 hrs by broth dilution method; type: functional; details: ATCC52056, 24 h
# [8] = Selectivity index, ratio of IC50 for mouse RAW264.7 cells to MIC for methicillin-resistant Staphylococcus aureus ATCC523512; type: toxicity; details: read-out: Selectivity Index; summary of the method: as §1
# [9] = Selectivity index, ratio of IC50 for mouse RAW264.7 cells to MIC for methicillin-resistant Staphylococcus aureus ATCC51033; type: toxicity; details: read-out: Selectivity Index; summary of the method: as §1
# [10] = Selectivity index, ratio of IC50 for mouse RAW264.7 cells to MIC for Staphylococcus aureus ATCC25923; type: toxicity; details: read-out: Selectivity Index; summary of the method: as §1
# [11] = Selectivity index, ratio of IC50 for mouse RAW264.7 cells to MIC for methicillin-resistant Staphylococcus aureus ATCC515992; type: toxicity; summary of the method: as §1
# [12] = Selectivity index, ratio of IC50 for mouse RAW264.7 cells to MIC for methicillin-resistant Staphylococcus aureus ATCC510019; type: toxicity; details: read-out: Selectivity Index; summary of the method: as §1
# [13] = Cytotoxicity against mouse RAW264.7 cells assessed as cell viability at 8 ug/ml after 72 hrs by MTT assay; type: cell-based; details: read-out: Activity
# Summary of the method: (§2)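 Mouse RAW 264.7 macrophages grown in DMEM with 10% FBS, 2 mM L-glutamine and penicillin/streptomycin at 37 °C, 5% CO2. Seeded at 10,000 cells/well for 12 h. Compound diluted 1000× from DMSO stock into 1% FBS medium (DMSO under 0.1%), over a concentration gradient, 72 h exposure. MTT formazan dissolved in DMSO for 45 min, absorbance read at 562 nm. Quadruplicate wells, at least three runs (N = 12).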
# Staphylococcus aureus [14] = test: Antibacterial activity against methicillin-resistant Staphylococcus aureus ATCC425055 assessed as bacterial growth inhibition after 24 hrs by broth dilution method; type: functional; details: ATCC425055, 24 h
# [15] = Selectivity index, ratio of IC50 for mouse RAW264.7 cells to MIC for methicillin-resistant Staphylococcus aureus ATCC43300; type: toxicity; details: read-out: Selectivity Index; summary of the method: as §1
# Staphylococcus aureus [16] = test: Antibacterial activity against methicillin-resistant Staphylococcus aureus ATCC513045 assessed as bacterial growth inhibition after 24 hrs by broth dilution method; type: functional; details: ATCC513045, 24 h
# Staphylococcus aureus [17] = test: Antibacterial activity against methicillin-resistant Staphylococcus aureus ATCC510019 assessed as bacterial growth inhibition after 24 hrs by broth dilution method; type: functional; details: ATCC510019, 24 h
# [18] = Selectivity index, ratio of IC50 for mouse RAW264.7 cells to MIC for Bacillus subtilis ATCC6633; type: toxicity; details: read-out: Selectivity Index; summary of the method: as §1
# [19] = Selectivity index, ratio of IC50 for mouse RAW264.7 cells to MIC for methicillin-resistant Staphylococcus aureus ATCC425055; type: toxicity; details: read-out: Selectivity Index; summary of the method: as §1
# [20] = tested on: Staphylococcus epidermidis; test: Antibacterial activity against Staphylococcus epidermidis ATCC12228 assessed as bacterial growth inhibition after 24 hrs by broth dilution method; type: functional; details: ATCC12228, 24 h
# Staphylococcus aureus [21] = test: Antibacterial activity against methicillin-resistant Staphylococcus aureus ATCC51033 assessed as bacterial growth inhibition after 24 hrs by broth dilution method; type: functional; details: ATCC51033, 24 h
# Escherichia coli = test: Antibacterial activity against Escherichia coli ATCC25922 assessed as bacterial growth inhibition after 24 hrs by broth dilution method; type: functional; details: ATCC25922, 24 h
# [22] = Selectivity index, ratio of IC50 for mouse RAW264.7 cells to MIC for methicillin-resistant Staphylococcus aureus ATCC52056; type: toxicity; details: read-out: Selectivity Index; summary of the method: as §1
# RAW264.7 = test: Cytotoxicity against mouse RAW264.7 cells assessed as inhibition of cell viability after 72 hrs by MTT assay; type: cell-based; details: RAW264.7, 72 h; summary of the method: as §2
# Staphylococcus aureus [23] = test: Ratio of penicillin MIC to compound MIC for Staphylococcus aureus ATCC25923 after 24 hrs by broth dilution method; type: functional
# Staphylococcus aureus [24] = test: Antibacterial activity against methicillin-resistant Staphylococcus aureus ATCC43300 assessed as bacterial growth inhibition after 24 hrs by broth dilution method; type: functional; details: ATCC43300, 24 h
# [25] = tested on: Staphylococcus epidermidis; test: Ratio of norfloxacin MIC to compound MIC for Staphylococcus epidermidis ATCC12228 after 24 hrs by broth dilution method; type: functional
# Staphylococcus aureus [26] = test: Antibacterial activity against methicillin-resistant Staphylococcus aureus ATCC515992 assessed as bacterial growth inhibition after 24 hrs by broth dilution method; type: functional; details: ATCC515992, 24 h
# [27] = Selectivity index, ratio of IC50 for mouse RAW264.7 cells to MIC for methicillin-resistant Staphylococcus aureus ATCC513045; type: toxicity; details: read-out: Selectivity Index; summary of the method: as §1
# Staphylococcus aureus [28] = test: Ratio of norfloxacin MIC to compound MIC for Staphylococcus aureus ATCC25923 after 24 hrs by broth dilution method; type: functional
# Summary of the method: (§3)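 MICs came from broth double dilution from 256 µg/mL in 5×10^5 cells/mL culture, 37 °C, 24 h, read visually as the lowest concentration without turbidity. The ratio is the reference antibiotic's MIC over the compound's MIC.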
# [29] = tested on: Staphylococcus epidermidis; test: Ratio of penicillin MIC to compound MIC for Staphylococcus epidermidis ATCC12228 after 24 hrs by broth dilution method; type: functional; summary of the method: as §3
# Bacillus subtilis [30] = test: Ratio of norfloxacin MIC to compound MIC for Bacillus subtilis ATCC6633 after 24 hrs by broth dilution method; type: functional
Structure (SMILES),MIC (Staphylococcus aureus [2]) [µg/mL],MIC (Staphylococcus aureus [3]) [µg/mL],selectivity ratio [4],MIC (Staphylococcus aureus [5]) [µg/mL],MIC (Bacillus subtilis [6]) [µg/mL],MIC (Proteus vulgaris) [µg/mL],MIC (Pseudomonas aeruginosa) [µg/mL],MIC (Staphylococcus aureus [7]) [µg/mL],selectivity ratio [9],selectivity ratio [10],selectivity ratio [11],selectivity ratio [12],"viability at 72 h, 8 ug/ml [13] [%]",MIC (Staphylococcus aureus [14]) [µg/mL],MIC (Staphylococcus aureus [16]) [µg/mL],MIC (Staphylococcus aureus [17]) [µg/mL],MIC [20] [µg/mL],MIC (Staphylococcus aureus [21]) [µg/mL],MIC (Escherichia coli) [µg/mL],selectivity ratio [22],further results
COc1cc(/C=C/c2ccccc2F)c(C(=O)O)c(O)c1CC=C(C)C,2,4,6.17,0.5,0.5,> 64,> 64,2,6.17,6.17,12.3,12.3,92.7,0.5,2,2,1,1,64,12.3,selectivity ratio [1]: 6.17; selectivity ratio [8]: 6.17; selectivity ratio [15]: 6.17; selectivity ratio [18]: 6.17; selectivity ratio [19]: 6.17; IC50 (RAW264.7): 24.7 µg/mL; Ratio (Staphylococcus aureus [23]): 64; MIC (Staphylococcus aureus [24]): 1 µg/mL; Ratio [25]: 8; MIC (Staphylococcus aureus [26]): 2 µg/mL; selectivity ratio [27]: 6.17
COc1cc(/C=C/c2cccc(F)c2)c(C(=O)O)c(O)c1CC=C(C)C,2,4,5.04,0.5,0.5,> 64,> 64,0.5,5.04,5.04,20.2,20.2,91.7,2,2,1,2,1,> 128,40.3,selectivity ratio [1]: 5.04; selectivity ratio [8]: 5.04; selectivity ratio [15]: 5.04; selectivity ratio [18]: 5.04; selectivity ratio [19]: 5.04; IC50 (RAW264.7): 20.2 µg/mL; Ratio (Staphylococcus aureus [23]): 64; MIC (Staphylococcus aureus [24]): 1 µg/mL; Ratio [25]: 8; MIC (Staphylococcus aureus [26]): 1 µg/mL; selectivity ratio [27]: 5.04
COc1cc(/C=C/c2ccc(C(F)(F)F)cc2)c(C(=O)O)c(O)c1CC=C(C)C,0.5,2,12.9,0.5,1,> 64,> 64,4,12.9,12.9,51.4,12.9,90.6,0.5,8,2,2,1,> 128,6.43,selectivity ratio [1]: 12.9; Ratio (Staphylococcus aureus [28]): 8; selectivity ratio [8]: 12.9; selectivity ratio [15]: 12.9; selectivity ratio [18]: 12.9; selectivity ratio [19]: 12.9; IC50 (RAW264.7): 25.7 µg/mL; Ratio (Staphylococcus aureus [23]): 1; MIC (Staphylococcus aureus [24]): 2 µg/mL; MIC (Staphylococcus aureus [26]): 0.5 µg/mL; selectivity ratio [27]: 12.9; Ratio [29]: 64
COc1cc(/C=C/c2ccc(F)cc2F)c(C(=O)O)c(O)c1CC=C(C)C,2,1,46.5,1,2,> 64,> 64,2,46.5,46.5,46.5,23.3,94.4,0.5,2,2,0.5,1,> 128,23.3,IC50 (RAW264.7): 46.5 µg/mL; Ratio (Staphylococcus aureus [23]): 64; MIC (Staphylococcus aureus [24]): 2 µg/mL; MIC (Staphylococcus aureus [26]): 1 µg/mL; Ratio (Bacillus subtilis [30]): 8
